From ChEMBL document CHEMBL1125031, “Structure-activity relationship of antiestrogens. Studies on 2,3-diaryl-1-benzopyrans” (J Med Chem, 1990) come the findings set out here.

Assay [1] concerns the target T1, Estrogen receptor (Rattus norvegicus) (UniProt P06211+Q62986). As to the kind of experiment: Estrogenic activity as mean uterine weight in rats after 1 mg dose. The assay is classed as functional. The procedure, abridged:
(§1)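 Immature female Sprague-Dawley rats, 21–23 days old, in groups of 6–9. Test doses suspended in 0.2 mL propylene glycol–0.9% saline (1:1, v/v) and given subcutaneously on three consecutive days; vehicle-only controls. Autopsy 24 h after the last injection, uterine wet weight recorded in mg as mean ± SD.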

Assay [2] has as its target T1, Estrogen receptor (Rattus norvegicus). As to the kind of experiment: Antiestrogenic activity in presence of estradiol as mean uterine weight in rats after 10 ug dose. It is filed as functional.
Assay [3] shares this target. Kind of assay: Antiestrogenic activity in presence of estradiol at 10 ug/rat. It is filed as functional.
Assay [4] shares this target. Kind of assay: Antiestrogenic activity in presence of estradiol at 30 ug/rat. It is filed as functional.
For assay [5] the target is unchanged. Kind of assay: Antiestrogenic activity in presence of estradiol at 0 ug/rat. It is filed as functional.
The target is the same in assay [6]. As to the kind of experiment: Antiestrogenic activity in presence of estradiol at 1 ug/rat. The assay is classed as functional.
For assay [7] the target is unchanged. Kind of assay: Estrogenic activity as mean uterine weight in rats after 10 ug dose. It is filed as functional. The procedure, abridged:
as §1

Assay [8] shares this target. As to the kind of experiment: Estrogenic activity as mean uterine weight in rats at 0 ug/rat. It is filed as functional. In outline:
as §1

The target is the same in assay [9]. Kind of assay: Estrogenic activity as mean uterine weight in rats at 1 ug/rat. It is filed as functional. In outline: as §1
For assay [10] the target is unchanged. Kind of assay: Estrogenic activity as mean uterine weight in rats at 30 ug/rat. It is filed as functional. The procedure, abridged: as §1
Assay [11] has the same target. Kind of assay: Mean percent inhibition of uterotrophic effect in rats at 0 ug/rat. The assay is classed as functional.
Assay [12] shares this target. As to the kind of experiment: Mean percent inhibition of uterotrophic effect in rats at 1 ug/rat. It is filed as functional.
The target is the same in assay [13]. As to the kind of experiment: Mean percent inhibition of uterotrophic effect in rats at 10 ug/rat. It is filed as functional.
Assay [14] shares this target. Kind of assay: Mean percent inhibition of uterotrophic effect in rats at 30 ug/rat. The assay is classed as functional.
Assay [15] shares this target. Kind of assay: Estrogenic activity as mean uterine weight in rats at 10 ug/rat. It is filed as functional. In outline:
as §1

Assay [16] shares this target. Kind of assay: Antiestrogenic activity in presence of estradiol as mean uterine weight in rats at 1 mg dose.

Turning to `c1ccc(C2Cc3ccccc3OC2c2ccc(OCCN3CCCC3)cc2)cc1` (stereo unspecified), the Mean weight in [1] was 12.3 mg; in [2] it was 57.2 mg.

`COc1ccc2c(c1)OC(c1ccc(OCCN3CCCC3)cc1)C(c1ccccc1)=C2` (stereo unspecified): the Mean weight turned out to be 27.5 mg in assay [3]; 23.6 mg in assay [4]; 44.7 mg in assay [5]; 38.3 mg in assay [6]; 27.6 mg in assay [7]; 28.3 mg in assay [2]. Further, the values for the Mean weight in [8], in assay [9] and in assay [10] were 10.6 mg, 23.8 mg and 25 mg, respectively. In addition, the inhibition (commonly the share of the control response that was lost under treatment) was found to be 0% in assay [11], 9% in assay [12], 50% in [13] and 65% in assay [14].

As for `O=c1c(-c2ccccc2)c(-c2ccc(OCCN3CCCC3)cc2)oc2ccccc12`, the values for the Mean weight in assay [7] and in [2] were 13.2 mg and 40.3 mg, respectively.

Turning to `c1ccc(C2=C(c3ccc(OCCN4CCCC4)cc3)Oc3ccccc3C2)cc1`, the Mean weight was 24 mg in assay [1] and 29.4 mg in assay [2].

With `C1=C(c2ccccc2)C(c2ccc(OCCN3CCCC3)cc2)Oc2ccccc21` (stereo unspecified), the Mean weight in assay [4] came out at 22.2 mg; in assay [5], 45.1 mg; in assay [6] it was 39.9 mg; in [7], 24.6 mg; in [8], 11.2 mg; in assay [9], 22.5 mg. Moreover, the results for the Mean weight in [10] and in [15] were 23.6 mg and 24.6 mg, respectively. The inhibition in assay [11] stood at 0%; in assay [12], 12%; in assay [13], 66%; in assay [14] it was 70%.

As to `Oc1ccc(C2Oc3ccccc3CC2c2ccccc2)cc1` (stereo unspecified), the values for the Mean weight in assay [1] and in assay [2] were 14.9 mg and 59 mg, respectively.

`O=c1c(-c2ccccc2)c(-c2ccccc2)oc2cc(OCCN3CCCC3)ccc12`: the Mean weight is 11.1 mg in [7] and 40.7 mg in assay [2].

For the compound `Oc1ccc(C2=C(c3ccccc3)Cc3ccccc3O2)cc1`, the values for the Mean weight in assay [1] and in assay [16] were 26.2 mg and 46.7 mg, respectively.

Take `Oc1ccc(C2Oc3ccccc3C=C2c2ccccc2)cc1` (stereo unspecified): the Mean weight in assay [1] is 13.8 mg; in [2], 48.8 mg.

Regarding `COc1ccc2c(c1)OC(c1ccc(OCCN3CCCC3)cc1)C(c1ccccc1)C2=O` (stereo unspecified), the figures for the Mean weight in [7] and in assay [2] were 12 mg and 46.5 mg, respectively.
